# In article PMC12219357 (Nature Communications, 2025):
# “And” between values parts separate entries of the source, which are not always exact repeats. Equal values may be shown once. “Also recorded” adds a separate entry of the source. Where a SMILES comes first, the peptide text is derived from it. The star is where a group is joined. 5FAM = O=C1OC2(c3ccc(O)cc3Oc3cc(O)ccc32)c2ccc(C(=O)*)cc21
# Key:
# Format in all cases: in vivo, human
# [1] = Pharmacokinetics after intravenous infusion
# [2] = system: adult patients with head and neck neoplasms; assay: Vital signs, physical examination and 12-lead ECG
# [3] = system: nerves (head and neck surgery); assay: Quantitative image analysis of intraoperative nerve fluorescence; conditions: for Background fluorescence, mean pixel intensity (MPI): FL images
# Method in brief: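 Paired white-light and fluorescence images taken intraoperatively through a surgical microscope with a yellow 560 fluorescence module. Analysis used the green channel of fluorescence images and 5–20 elliptical ROIs per nerve and per adjacent non-nerve tissue. After background subtraction, SBR = nerve MPI / background MPI. Statistics: Welch ANOVA, Kruskal-Wallis, Wilcoxon rank sum.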
# [4] = system: nerves (head and neck surgery); assay: Visualization Scoring System; conditions: 500 mg
# [5] = system: adult patients with head and neck neoplasms; assay: Clinical laboratory assessments
# Method in brief: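 Test compound given as a single IV infusion over 30 min on Day 1, at dose tiers of 100–600 mg. Hematology, chemistry, coagulation and urinalysis were run at the preoperative visit, then repeated on Day 1 before dosing and at end of infusion. Histamine, tryptase, C3a and C5 were sampled before, during and after infusion. Further safety labs on Day 15 (±8 days) and Day 28 (+5 days). Summarized descriptively by dose.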
# [6] = system: adult patients with head and neck neoplasms undergoing parotidectomy or thyroidectomy
compound,measurement,setting,value
CC(C)[C@H](NC(=O)[C@H](Cc1ccc(O)cc1)NC(=O)[C@H](Cc1ccc(O)cc1)NC(=O)[C@@H]1CCCN1C(=O)[C@H](CCC(=O)O)NC(=O)[C@H](CCC(=O)O)NC(=O)[C@H](Cc1c[nH]c2ccccc12)NC(=O)[C@@H]1CCCN1C(=O)[C@@H](NC(=O)[C@H](CCC(N)=O)NC(=O)c1ccc2c(c1)C(=O)OC21c2ccc(O)cc2Oc2cc(O)ccc21)C(C)C)C(=O)N[C@H](C(=O)N[C@@H](CCCCN)C(=O)N[C@@H](CCCCN)C(=O)N[C@@H](CO)C(=O)N[C@@H](CO)C(=O)NCC(=O)NCC(N)=O)C(C)C [bevonescein] (5FAM-QVPWEEPYYVVKKSSGG-NH2; C-terminus assumed),Increase of mean unbound AUClast over the 6-fold increase in dose,"[1]; 100 to 600 mg, bevonescein not bound to plasma or tissue proteins",6.1 fold
same,Free fraction,[1]; from unbound vs total AUClast,approximately 30%
same,Changes from baseline in vital signs,[2]; all cohorts,no clinically significant or relevant differences
same,ECG values,"[2]; all patients, 12-lead ECG",normal or non-clinically significant abnormal ECG values
same,"SBR, FL images",[3]; 500 mg cohort (dose comparison),3.0 ± 1.0
same,"Background fluorescence, mean pixel intensity (MPI)",[3]; 500 mg cohort,39.5 ± 17
same,"Signal-to-background ratio (SBR), fluorescence (FL) images","[3]; 500 mg, 54 evaluable nerves in 14 subjects, mean ± SD",2.1 ± 0.8 and 2.08 ± 0.83
same,"Fluorescent SBR of nerves, early (1-3 h) versus late (3-5 h) timing cohorts","[3]; 500 mg, infusion to incision, two-sided Wilcoxon rank sum test",not statistically different; also recorded: no significant difference
same,"Background fluorescence, mean pixel intensity (MPI)","[3]; 600 mg cohort, Welch ANOVA p < 0.01 vs 500 mg",73.2 ± 34
same,"SBR, FL images","[3]; 600 mg cohort, Kruskal-Wallis p > 0.05 vs 500 mg",2.2 ± 1.6
same,"Improvement in nerve length with FL images, share of subjects (so in the source)",[4],78%
same,Subjects with some improvement in visible nerve length,[4]; 14 subjects,100%
same,Individual nerves with improvement in length measurements,"[4]; n = 42/54 nerves, paired FL overlay vs WLR",78%
same,"Hematology, chemistry, coagulation, and urinalysis findings","[5]; all patients, as deemed by the investigators",normal ranges or not clinically significant abnormalities
same,Tryptase and complements C3a and C5 levels,[5]; during the study,remained stable
same,AEs greater than grade 1 attributable to the study drug,[6]; 27 patients,no adverse events greater than grade 1
same,AEs assessed as possibly related to the study drug,"[6]; 27 subjects, all doses, resolved without intervention",a single adverse event
same,Tolerability of preoperative intravenous infusion,[6]; 100-600 mg,well tolerated
same,Dose-limiting toxicity (DLT),"[6]; all doses 100-600 mg, single IV infusion over 30 min, 27 patients, NCI CTCAE",no dose-limiting toxicity
